# Compound activity as filed in PubChem BioAssay.
# Rows were chosen to be rich in hits. Some 1.6% of all compounds tested hit in one or more screens of this group.
# TNF death inh: blocks TNF-alpha induced death of Jurkat FADD-/- cells | Jurkat FADD-/- TNF necroptosis rescue, ATP luminescence, 24 h; 0 = TNF only, 100 = no-TNF cells | activation (protection from cell death), % at 10 µM | 220,000 tested, 0.068% active | AID 463075;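 active means activation, meaning protection from cell death, of at least 50% relative to plate controls; inactive means activation below 50%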;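 further: necroptosis triggered by 40 ng/mL TNF-alpha added together with compound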
# Wee1 degr inh: human Wee1 degradation inhibition, primary screen; reporter increase, % at 5 µM; HeLa Luc-Wee1K328M stability, luciferase luminescence; 100% = proteasome inhibitor MG132 effect; P30291; AID 1321; 220,000 tested, 1.2% active;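 active means activation above the mean of all tested compounds plus 3 SD, set per screening run, cut at about 8.8% in these data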;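 further: cells exposed to compound for 20 h before luminescence read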
# MDM2 E3 inh: Mdm2 E3 ligase (human) inhibition | signal enhancement, % at 5 µM | cell-based MDM2 ubiquitination luciferase reporter, 2 h; 0 = plate control, 100 = twice control, blank-subtracted | AID 1230 | 210,000 tested, 0.11% active | Q00987;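 active means signal enhancement of 30% or more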;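 further: luminescence tracks abundance of the self-degrading MDM2-luciferase fusion protein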
# Target sequence (Q00987 whole entry, looked up, the tested form may be a part): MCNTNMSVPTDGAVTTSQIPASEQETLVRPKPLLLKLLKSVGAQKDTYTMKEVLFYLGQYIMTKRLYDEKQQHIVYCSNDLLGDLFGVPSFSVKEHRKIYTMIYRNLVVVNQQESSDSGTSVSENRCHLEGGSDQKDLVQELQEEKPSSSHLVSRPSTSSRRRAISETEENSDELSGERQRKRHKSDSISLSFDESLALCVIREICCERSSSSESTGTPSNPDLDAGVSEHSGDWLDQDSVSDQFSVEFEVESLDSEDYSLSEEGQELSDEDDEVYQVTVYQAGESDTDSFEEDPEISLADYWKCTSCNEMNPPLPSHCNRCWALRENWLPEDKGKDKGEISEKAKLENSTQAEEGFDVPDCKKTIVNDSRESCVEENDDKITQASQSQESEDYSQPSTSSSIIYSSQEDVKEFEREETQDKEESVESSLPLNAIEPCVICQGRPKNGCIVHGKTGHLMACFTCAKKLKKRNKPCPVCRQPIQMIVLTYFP
#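 Assay system: mammalian cells stably expressing self-ubiquitinating, self-degrading MDM2 E3–luciferase fusion. Quantity: 2000 cells in each well. Medium: DMEM culture medium. Compound dosing: single-point 5 µM. Timing: cell settling 4 h, compound treatment 2 h, both 37 °C. Technique: luciferase luminescence. Read-out basis: percent signal gain over controls, blank-subtracted. Benchmarks: plate controls and plate blanks.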
# L929 necroptosis: L929 zVAD cell death inhibition. 220,000 tested, 0.38% active. AID 1377. viability rescue, % at 10 µM. L929 zVAD necroptosis rescue, ATP luminescence, 24 h; with zVAD 60 µM;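 active means activation, scaled between plate controls, above about 75%, limit read from the data; inactive means activation under that limit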
# Pf gametocyte: kills late stage P. falciparum gametocytes; 150,000 tested, 0.065% active; inhibition, % at 10.9 µM; P. falciparum stage V gametocytes, ATP luminescence, 24 h;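 active means inhibition above the mean plus 3 SD of compounds within the control limits, set per campaign, cut at about 38% in these data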
# A number is an active result; i = inactive; nt = no result given.
SMILES,TNF death inh,Wee1 degr inh,MDM2 E3 inh,L929 necroptosis,Pf gametocyte
O=C(O)CSc1nnnn1-c1ccc2c(c1)OCCO2,i,i,i,i,i
Cc1cc(C)c(C(=O)Cn2nc(C)c([N+](=O)[O-])c2C)cc1C,i,10,i,i,i
C/C(CC(=O)NC(C)(C)C)=N\NC(=O)COc1ccc(C)cc1Br,i,9.5,i,i,i
C=C(C)Cn1c(CCn2c3ccccc3c3ccccc32)n[nH]c1=S,i,i,i,i,nt
COc1ccc(OCC(=O)Nc2ccc3c(c2)nc(CCN2CCOCC2)n3C)cc1,i,9.1,i,i,i
CCN(CC(=O)Nc1ccc(N2CCOCC2)cc1)Cc1nc2ccccc2c(=O)[nH]1,i,i,39,i,i
O=C(O)CN1C(=O)C2C3C=CC(C3)C2C1=O (centres undefined),i,i,i,i,nt
O=C(NCCOc1ccccc1)c1ccccc1NC(=O)C1CCCO1 (centres undefined),i,9.9,i,i,i
O=C(Nc1nnc(C23CC4CC(CC(C4)C2)C3)s1)c1ccco1,i,9.4,i,i,nt
O=C(CCCc1ccccc1)N1CCc2ccccc21,i,9.8,i,i,i
Cc1ccc(S(=O)(=O)N2CCN(C)CC2)c(C)c1N(C)S(=O)(=O)c1ccc(Cl)cc1,i,i,i,i,i
Cc1c(/C=N/NC(=O)C(C)(C)Oc2ccc(Cl)cc2)cnn1C,i,9.9,i,i,nt
O=c1cc(CN2CCN(C/C=C/c3ccccc3)CC2)c2cc(O)c(-c3ccccc3)cc2o1,i,i,i,nt,i
CCC(=O)NC(NC(=S)Nc1cccc2cccnc12)C(Cl)(Cl)Cl (centres undefined),i,9.8,i,i,i
O=c1[nH]cc(N(CCO)CCO)c(=O)[nH]1,i,9.5,i,i,i
C[C@@H]1NC(=O)c2cc([N+](=O)[O-])cc(I)c2OCC[C@@H](C(=O)NC(CC(=O)O)C(N)=O)NC(=O)[C@H](CCC(=O)O)NC1=O (some centres undefined),i,i,nt,i,nt
Cn1c(CCN2CCOCC2)nc2cc(NC(=O)COc3ccc(Cl)cc3)ccc21,i,i,i,i,i
Cn1c(Cn2c3ccccc3c3ccccc32)n[nH]c1=S,i,9.4,i,i,i
Cc1ccc(S(=O)(=O)CNC(=O)c2ccccc2)cc1,i,i,i,i,i
CC(C)c1ccccc1NC(=O)COC(=O)c1c2c(nc3ccccc13)CCN(Cc1ccccc1)C2,i,9.5,i,i,i
Cc1ccc(C2(c3noc(CN4CCC(C(=O)N5CCOCC5)CC4)n3)CCCC2)cc1,i,i,i,i,i
O=C(COc1ccc(Br)cc1Br)NC(=S)Nc1cccc(CO)c1,i,11,i,i,i
CCOC(=O)c1ccc(NC(=O)Nc2ccc(F)cc2)cc1,i,10,i,i,nt
CN(C)c1ccc(/C=N/NC(=O)c2ccccc2)cc1,i,i,i,i,nt
Cc1nc(NC(=O)c2cc3c(s2)CCCCC3)sc1C(=O)N(C)C,i,i,i,i,nt
SMILES,TNF death inh,Wee1 degr inh,MDM2 E3 inh,L929 necroptosis,Pf gametocyte
CCOc1ccccc1NC(=O)Nc1ccc(CC#N)cc1,i,10,i,i,i
CCCCNC(=S)N(C)/N=C/c1c(F)c(F)c(F)c(F)c1F,i,i,i,i,i
O=c1c2ccsc2ncn1Cc1ccccc1F,i,15,i,i,nt
COc1ccc(OC(C)C(=O)Nc2ccccc2C(F)(F)F)cc1 (centres undefined),i,i,262,i,i
C=CCn1c(COc2cccc(C)c2)nnc1SCC(=O)c1c(N)n(C)c(=O)n(C)c1=O,nt,nt,nt,nt,i
Oc1ccc(-c2csc(Nc3ccccn3)n2)cc1,nt,nt,nt,nt,i
O=C(NC(C(=O)c1ccccc1)N1CCOCC1)c1cccs1 (centres undefined),i,i,i,i,nt
O=C(CCC1CCCCC1)Nc1ccccc1O,i,i,i,i,i
NC(=O)C(CC(=O)O)NC(=O)[C@@H]1CCOc2c(I)cc([N+](=O)[O-])cc2C(=O)N[C@@H](CCC(=O)O)C(=O)N[C@@H](CO)C(=O)N1 (some centres undefined),i,8.8,nt,i,nt
CN(CC(=O)Nc1ccc2c(c1)CCC2)CC(=O)Nc1ccccc1Br,i,i,i,i,39
CC(C)NS(=O)(=O)c1ccc(CCC(=O)NCc2ccncc2)cc1,i,9.5,i,i,i
O=C(CCNS(=O)(=O)c1ccc(Br)cc1)NC1CCCCC1,i,i,i,i,nt
COc1ccc(Cl)cc1C(=O)CSc1nnnn1C1CCCCC1,i,i,i,i,43
O=c1[nH]cc(O)c(=O)[nH]1,i,i,i,i,nt
O=C(CN1CCSCC1)N1CCc2[nH]c3ccc(Br)cc3c2C1,i,i,i,i,nt
c1ccc(Oc2ccc(-c3ccnc4nc(N5CCOCC5)nn34)cc2)cc1,i,9.3,i,i,i
O=C(N/N=C\c1ccc(Cl)cc1Cl)c1sccc1-n1cccc1,i,i,i,89,i
CCN(C(=O)COC(=O)c1cc(-c2ccccc2)nc2ccc(Br)cc12)C1CCS(=O)(=O)C1 (centres undefined),i,9.2,i,i,nt
CCCCN(CC)CCNC(=O)c1cc2c(=O)n(C)c3ccccc3c2n1C,i,i,i,i,nt
Cc1nc(NC(=O)c2ccc(Br)s2)sc1C(=O)N(C)C,i,11,i,i,i
CC(C)(C)NC(=O)NC(=O)COc1ccc(Br)cc1Br,i,9.8,i,i,nt
CC(C)(C)Nc1nc(Oc2ccc(=O)[nH]n2)nc(N2CCOCC2)n1,i,9.6,i,i,i
O=S(=O)(c1ccc(F)cc1)N1CCN(c2ncccn2)CC1,i,i,i,i,i
CCCC(=O)Nc1cc2c(cc1C(C)=O)OCCO2,i,i,nt,i,i
CCN(CC)c1ccc(NC(=O)c2ccccc2F)cc1,i,9.2,i,i,nt
SMILES,TNF death inh,Wee1 degr inh,MDM2 E3 inh,L929 necroptosis,Pf gametocyte
N/C(=N\OC(=O)c1cccs1)c1ccc(Cl)cc1,i,i,i,i,i
C/C(CC(=O)Nc1ccc(N(C)C)cc1)=N\NC(=O)c1ccncc1,i,i,i,i,i
COc1ccc(/C=N/c2c(-c3ccco3)nc3ccccn23)cc1OC,i,9.0,i,i,i
CC1=C(C(=O)N2CCOCC2)C(c2ccc(-c3ccccc3)cc2)NC(=S)N1 (centres undefined),i,i,i,i,i
CCOC(=O)[C@H]1[C@H]2COc3cc(OC)ccc3[C@@H]2N2C(=O)c3ccc(C)cc3NC(=O)[C@@]12C,nt,nt,nt,nt,39
Cc1cc2c(cc1C)C(c1cccc([N+](=O)[O-])c1)CC(=O)N2 (centres undefined),i,i,i,i,51
O=C(Nc1nnc(-c2ccc(Cl)cc2)o1)Nc1ccccc1F,i,13,nt,i,i
COC(=O)Cn1c(=NC(=O)CSC(C)=O)sc2ccccc21,i,i,i,i,nt
